Measurements collected from several papers.
Target: Dual specificity mitogen-activated protein kinase kinase 1 (MAP2K1, Homo sapiens, UniProt Q02750)

CCCCC(=O)Nc1ccc(-c2ccc3ncn(CCC)c(=O)c3c2)cn1  remaining binding (binding, competition with immobilised ligand; 0.5 µM): 52%
N#Cc1ccc(NC(=O)Nc2ccccc2)cc1  remaining binding (cell-free assay, competition with immobilised ligand; 25 µM): 66%
Cc1ccc(NC(=O)c2ccnc(C(F)(F)F)c2)cc1-c1cc(OCCO)nc(N2CCOCC2)c1  remaining binding (binding, competition with immobilised ligand; 1 µM): 86%
CO[C@@H]1[C@H](N(C)C(=O)c2ccccc2)C[C@H]2O[C@]1(C)n1c3ccccc3c3c4c(c5c6ccccc6n2c5c31)C(=O)NC4  inhibition (enzyme activity, inhibitor; 1 µM): 30%
COc1ccc2oc(-c3ccc4nc(N)oc4c3)c/c(=N\c3ccccc3NC(=O)CCN)c2c1  remaining binding (binding; 1 µM): 102%
Cc1cc(O)c(-c2ccc([C@@H](C)CN(C)C)cc2)c2c1[nH]c(=O)c1sccc12  inhibition (enzyme activity, inhibitor; 0.1 µM): 8.68%
C=CC(=O)N1CCC[C@@H](n2nc(-c3ccc(Oc4ccccc4)cc3)c3c(N)ncnc32)C1  inhibition (enzyme activity, inhibitor; 1 µM): 84%
COc1ccc2[nH]c3c4[nH]c5ccc(OC)cc5c4c4c(c3c2c1)C(=O)NC4=O  remaining binding (binding, competition with immobilised ligand; 1 µM): 70%
